Data as given in ChEMBL document CHEMBL1177751, “Antifungal and cytotoxic activity of withanolides from Acnistus arborescens” (J Nat Prod, 2010).

Experiments:
[1] = Cytotoxicity against imatinib and dasatinib-resistant mouse DA1-3b/M2 cells after 72 hrs by MTT assay; assay type: functional, cell-based
Procedure, shortened: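 Cells seeded at 10^4/well and exposed to compound or DMSO vehicle for 72 h. MTT added for the final 4 h, absorbance read at 490 nm; triplicate, camptothecin as positive control. K562R, DA1-3b/M2 and bone marrow cells (three healthy donors) grown in RPMI 1640 + 1% glutamine, 1% penicillin/streptomycin, 10% FCS. EML-C1 cultured per ATCC instructions.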

Pneumocystis carinii = assay: Antifungal activity against Pneumocystis carinii after 4 days by RAL-555 staining based microscopy; assay type: functional, organism-based; details: 96 h
Procedure, shortened: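 Pneumocystis carinii came from the lungs of athymic Lou nu/nu rats that were dexamethasone-immunosuppressed and infected. Broth microdilution in DMEM + 10% FCS, 1.0 × 10^6 organisms/mL, final drug 1.1 × 10^-5 to 212.3 µM diluted from DMSO stocks. Incubated 4 days at 37 °C, 5% CO2, with a drug-free control. Smears stained with RAL-555 and counted microscopically; triplicate. Hill (Emax sigmoid) model used.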

Row | IC50 (Pneumocystis carinii) [nM] | SMILES | IC50 [1] [nM]
1 |  | CC[C@@]1(O)C(=O)OCc2c1cc1n(c2=O)Cc2cc3ccccc3nc2-1 [CAMPTOTHECIN] | 30
2 | 84 | N=C(N)c1ccc(OCCCCCOc2ccc(C(=N)N)cc2)cc1 [PENTAMIDINE] | 
